According to article PMC5061631 (Cell metabolism, 2016):
pIC50: −log10 of the molar value.

What was measured:
site IQ = conditions: ref Orr et al., 2013; cited from earlier work
[1] = test system: site IQ of mitochondrial respiratory complex I; format: biochemical, rat; conditions: for pIC50: read-out: IC50 against superoxide-H2O2 production from site IQ, isolated rat skeletal muscle mitochondria
In short: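 Freshly isolated rat skeletal muscle mitochondria, in the high-throughput screen run in 1,536-well format with library compounds at 10 µM. H2O2 was detected by Amplex UltraRed, which horseradish peroxidase oxidises to fluorescent resorufin. Data were normalised to the plate median signal, and rotenone was included on every plate as the positive site IQ inhibitor.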

H9c2 rat cardiomyoblasts = assay: ER stress protection assay: caspase 3/7 activation by tunicamycin; format: cell-based; conditions: H9c2 cells, 0.5 µg/ml tunicamycin, 24 hr
In short: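 H9c2 cardiomyoblasts were seeded at 8,000 cells/well and grown 24 hr in DMEM with 10% FBS. Test compound or 1% DMSO vehicle was added, then 0.5 µg/ml tunicamycin 15 min later. After a further 24 hr, caspase 3/7 activity was read by luminescence. Background from cells without tunicamycin was subtracted, and values were normalised to vehicle-treated tunicamycin-exposed cells.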

intestinal stem cells = assay: In vivo stem cell proliferation assays in Drosophila intestine; parameters: species or system Drosophila melanogaster; conditions: dietary, 800 nM; 50 µM tunicamycin
In short: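 Tunicamycin model: w;esgGal4,UAS-GFP virgins were crossed to Oregon Red males. Six-day-old offspring were starved 4 hr, fed 24 hr on 5% sucrose with 0.8% DMSO plus test compound, starved 1 hr, then given the same food with 50 µM tunicamycin for 24 hr. Adult female intestines were fixed and immunostained for phospho-histone H3, and positive cells were counted manually.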

perfused mouse heart = assay: Langendorff-perfused heart model of ischemia-reperfusion injury; conditions: 1.6 µM for 5 min at reperfusion
In short: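 Mouse hearts were excised under tribromoethanol anaesthesia and perfused retrogradely at 4 ml/min in modified Krebs-Henseleit buffer with glucose, palmitate/BSA, lactate and pyruvate. After 20 min equilibration, hearts had 25 min global no-flow ischaemia and 60 min reperfusion. Test compound (1.6 µM) or 0.05% DMSO was infused for 5 min at reperfusion onset. Rate × developed pressure was normalised to pre-ischaemic baseline, infarct area was measured by TTC in 4–6 slices, and n = 6 per group.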

Compound	concentrations with off-target effects (site IQ) [µM]	inhibition of the fluorescent signal (positive inhibitor of site IQ) ([1]; plate control in screen) [%]	pIC50 [1]	caspase 3/7 activation by tunicamycin (H9c2 rat cardiomyoblasts)	suppression of tunicamycin-induced increase in mitotic marker phospho-histone H3 (intestinal stem cells)	post-ischemic recovery of cardiac function (rate × pressure product) (perfused mouse heart; 25 min ischemia)	infarct size (perfused mouse heart; TTC staining)
O=[N+]([O-])c1ccc(Oc2ccc(S(=O)(=O)NC3CCCCC3)cc2)cc1 [CN-POBS, N-cyclohexyl-4-(4-nitrophenoxy) benzenesulfonamide]	> 10	–	–	–	–	–	–
C=C(C)[C@H]1Cc2c(ccc3c2O[C@@H]2COc4cc(OC)c(OC)cc4[C@@H]2C3=O)O1 [Rotenone, reference compound]	–	> 85	–	–	–	–	–
CC(=O)Nc1cccc(NC(=O)C(=O)NCCc2sc(-c3ccc(C)cc3)nc2C)c1 [S1QEL1.1]	–	–	7.15	strongly attenuated caspase activation	up to 45%	significantly improved	small but significant decrease
CCCCC1CCC(C(=O)NCCS(=O)(=O)N2CCN(c3cccc(Cl)c3)CC2)CC1 (stereo not shown) [S1QEL2.2]	–	–	5.82	also did so at higher concentrations	up to 45%	–	–
